# Bioassay records (PubChem BioAssay)
# The sample as a whole holds a higher share of hits than the screen did.
# HUVEC inhibit = inhibitors of human endothelial cell proliferation; HUVEC proliferation, CellTiter-Glo luminescence, 72 h; stronger effect = lower value; viability, % at 10 µM (by protocol); 1.1% of 86,000 active; AID 648;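 active = viability at or below 30%; inactive = viability above 30%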;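 also: 100% = median luminescence of DMSO-only cell control wells on each plate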
# HCT116 bCat-KO = beta-catenin-lacking colon tumor cell growth suppression; viability, % at 10 µM; 1.5% of 140,000 active; HCT116 beta-catenin knockout viability, CellTiter-Glo, 60 h; stronger effect = lower value;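 active = viability at or under a set limit, the compound median less 4 SD, cut at about 6% in these data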;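 also: 0% = Hyamine 1622 control at 20 µM and 100% = untreated cell control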
# Fibroblast inh = blocks proliferation of human lung fibroblasts | LL 47 human lung fibroblast viability, ATP luminescence; stronger effect = lower value | 1.1% of 85,000 active | viability, % at 10 µM;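 active = viability at or below 50% in the single dose screen; inactive = viability above 50%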;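 also: compound exposure lasted 72 h before the ATP readout; 100% = median luminescence of untreated cell-only wells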
#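 Test system: LL 47 human lung fibroblasts / Quantity: 1,150 cells in each well / Medium: IMEM growth medium with 15% fetal bovine serum / Incubation: 72 h compound exposure at 37 °C after overnight plating / Detection: CellTiter-Glo luminescence measuring cellular ATP / Read-out: % viability versus median cells-only luminescence / Benchmarks: cell-only wells, no compound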
# H69AR inhibit = blocks growth of human H69AR lung tumor cells | H69AR lung tumor viability, ATP luminescence, 72 h; stronger effect = lower value | viability, % at 10 µM | 6% of 85,000 active | AID 598;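 active = viability at or below 40%; inactive = viability above 40%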;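 also: multidrug resistant small cell line overexpressing MRP-1 efflux transporter; 100% = mean luminescence of untreated control wells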
# PTEN del growth = growth suppressors of cells with PTEN tumor suppressor deletion. HCT116 PTEN-null viability, CellTiter-Glo, 60 h; stronger effect = lower value. viability, % at 10 µM. 1.2% of 140,000 active;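 active = viability at or below a set limit, 4 SD under the median of all tested compounds, cut at about 3.7% in these data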;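 also: PTEN knockout HCT116 line with beta catenin targeted HCT116 as companion control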
# * = called active by the depositor; . = not tested or not shown.
SMILES,HUVEC inhibit,HCT116 bCat-KO,Fibroblast inh,H69AR inhibit,PTEN del growth
Clc1ncnc2c1oc1ccccc12,.,4.1*,.,.,9
CCOC(=O)C(C)(C)NS(=O)(=O)c1ccc(Cl)c([N+](=O)[O-])c1,.,60,.,.,77
Oc1nc(Nc2cccc(Cl)c2)sc1/C=C1\C=Nc2ccccc21,.,70,.,.,68
CC1OC23CCCCC2C(C#N)(C(=N)O3)C1(C#N)C#N (centres undefined),94,100,98,66,95
O=C(CSc1nnc2c3ccccc3c3ccccc3c2n1)Nc1ccccc1,.,38,.,.,35
COCCCn1c2nc3ccccc3nc2c2c(=O)n(Cc3ccccc3Cl)cnc21,27*,.,69,3.2*,.
Cc1ccc(-c2noc(CCCOc3ccc(Cl)cc3Cl)n2)cc1,110,82,101,98,92
COc1ccc(-n2nnnc2SCC#CCO)cc1,54,88,100,18*,86
Cc1ccccc1Nc1nc(N)nc(COC(=O)CC2CC3CCC2C3)n1 (centres undefined),.,81,.,.,77
CCCc1nc(-c2ccc(-c3ccc(F)cc3)cc2)no1,99,80,94,97,89
CCOc1ccc2nc(NC(=O)CSC3=NCCS3)sc2c1,59,84,92,1.1*,81
CCOc1ccc(-c2csc(/C(C#N)=C\c3ccc(O)c([N+](=O)[O-])c3)n2)cc1,.,5.5*,.,.,5
O=C(NCc1cccnc1)/C(=C\c1ccc(-c2cccc(Cl)c2)o1)S(=O)(=O)c1ccccc1,.,1.7*,.,.,1.7*
Cc1ccc2nc(NC(=O)c3ccc(-c4nc5ccccc5s4)s3)sc2c1,.,4.7*,.,.,2.5*
Cc1cc(C)n(-c2nc(NCC(C)O)c3c4c(sc3n2)CCCC4)n1 (centres undefined),84,22,86,107,30
Cc1cc(C)nc(NC(=O)c2ccc([N+](=O)[O-])o2)n1,.,4.2*,.,.,4
C=CCOc1nc2c(c(=O)n(C)c(=O)n2C)n1Cc1ccc(Cl)cc1,96,66,96,75,72
COC(=O)c1cc(=O)n(Cc2ccco2)c(=Nc2ccc(F)c(Cl)c2)s1,3.1*,1.6*,7.9*,1.5*,5
Cn1c(SCC(=O)NCc2ccco2)nc2ccccc2c1=O,95,97,95,93,88
O=C(NC1CCCCC1)Sc1ccc(Cl)cc1,62,66,83,36*,33
Cc1cccc(N2CCN(C(=O)c3ccncc3)CC2C)c1 (centres undefined),84,82,101,29*,71
O=C(Nc1ccc(Cl)cn1)c1ccc(-c2cc(Cl)ccc2Cl)o1,.,3.1*,.,.,7
COc1cc(S(=O)(=O)Nc2ccccc2)ccc1NC=O,97,91,108,106,99
CCOc1cc(C2C(C#N)=C(N)OC(C)=C2C(C)=O)c(Br)c(Br)c1OC(C)C (centres undefined),31,12,62,3.2*,10
COc1cc(NS(=O)(=O)c2ccc(C)cc2)c2ncccc2c1,19,3.6*,9.1*,4.0*,2.3*
SMILES,HUVEC inhibit,HCT116 bCat-KO,Fibroblast inh,H69AR inhibit,PTEN del growth
COc1cccc2sc(Nc3nnc(-c4ccc(F)cc4)o3)nc12,2.9*,13,62,35*,15
OCCN1CCN(c2nc(N3CCCCC3)nc(N3CCCCC3)n2)CC1,.,89,.,.,85
CCc1nnc(NS(=O)(=O)c2ccc(N/C=C\C(=O)c3cccc4ccccc34)cc2)s1,.,89,.,.,87
CCc1ccc(C(=O)/C=C/c2ccc([N+](=O)[O-])o2)cc1,21*,1.9*,15*,2.6*,1.5*
Cc1cccc(NC(=O)CSc2ncnc3c2oc2ccccc23)c1,76,89,89,30*,96
Cc1cc(C(=O)c2ccc(C(C)(C)C)cc2)c(NC(=O)CCl)s1,.,1.1*,.,.,1.3*
CCCCN(C(=O)Cn1nnc2ccccc21)C(C(=O)NCc1ccco1)c1ccncc1 (centres undefined),99,88,98,79,92
Cc1cccc(C)c1OCC(=O)N=Nc1c(O)[nH]c2ccc(Br)cc12,17*,97,98,1.9*,104
COc1cccc(C2C=C(c3ccc(Br)s3)Nc3ncnn32)c1OC (centres undefined),110,81,93,43,93
O=C(NCc1cccnc1)c1ccc(Cl)c(Cl)c1,95,95,91,86,95
COc1ccc(NC(=O)CN2C(=O)c3cccc4cccc2c34)cc1OC,71,87,74,85,99
CCOC(=O)c1[nH]c(C)c(C(=O)c2cc(F)ccc2F)c1C,50,14,57,30*,13
NC(=O)SCC(=O)Nc1ccc(Cl)c(Cl)c1,65,1.1*,95,11*,1.4*
CCOC(=O)c1c(C)c(C(=O)Nc2ccc3c(c2)OCCO3)c(C)n1CC,75,30,91,20*,31
COC(=O)c1ccc(NC2=CC(=O)CC(C)(C)C2)cc1,102,92,107,91,105
